These results are taken from ChEMBL document CHEMBL1131450, “Synthesis and antitumor evaluation of 2,5-disubstituted-indazolo[4, 3-gh]isoquinolin-6(2H)-ones (9-aza-anthrapyrazoles)” (J Med Chem, 1998).

In brackets after ≈: the same amount, converted by molar mass.

What is called IC50 is the point on the concentration scale where inhibition reaches its midpoint. What is called T/C is the result in the treated group divided by that in the control group, in per cent.

Assay [1] concerns MX1. The assay can be described thus: In vivo antitumor activity was measured on MX-1 human mammary carcinoma cells. TWI%=tumor weight inhibition. Optimal dose 130 mg/kg/day. Format: functional.
In assay [2] the test system is LoVo/Dx (Homo sapiens). The experiment in a line: cells.
The subject of assay [3] is LoVo. The assay can be described thus: In vitro cytotoxicity on human colon adenocarcinoma (LoVo ) tumor cell line. The class given is functional, cell-based.
Assay [4] deals with P388. The assay can be described thus: In vivo antitumor activity was measured on systemic P388 murine leukemia cells. Optimal dose 120 mg/kg/day. Format: functional, Mus musculus. A digest of the protocol:
(§1)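 CD2F1 male mice given 10⁶ P388 leukemia cells iv (day 0); drug given iv on days 1, 4 and 7. Survival expressed as T/C% = median survival time of treated / median survival of controls × 100, reported at optimal dose (mg/kg/day) or maximum tested dose.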

For assay [5], the system named is LoVo. The assay can be described thus: Resistance index measured as the ratio of IC50 of LoVo/Dx cell line to that of LoVo cell line. Format: functional, Homo sapiens.
Assay [6] concerns MX1. The experiment in a line: In vivo antitumor activity was measured on MX-1 human mammary carcinoma cells. TWI%=tumor weight inhibition. Optimal dose 120 mg/kg/day. Format: functional.
The subject of assay [7] is P388. The assay can be described thus: In vivo antitumor activity was measured on systemic P388 murine leukemia cells. Optimal dose 90 mg/kg/day. Format: functional, Mus musculus. A digest of the protocol:
as §1

The test system of assay [8] is P388. The assay can be described thus: In vivo antitumor activity was measured on systemic P388 murine leukemia cells. Maximum tested dose 3 mg/kg/day. Format: functional, Mus musculus. A digest of the protocol:
as §1

Assay [9] deals with MX1. The experiment in a line: In vivo antitumor activity was measured on MX-1 human mammary carcinoma cells. TWI%=tumor weight inhibition. Optimal dose 24 mg/kg/day. Format: functional.
Assay [10] deals with P388. The assay can be described thus: In vivo antitumor activity was measured on systemic P388 murine leukemia cells. Optimal dose 40 mg/kg/day. The class given is functional, Mus musculus. To be noted: in the assay text read “6 mg/kg/day” for “40 mg/kg/day”. The gist of the method: as §1
The test system of assay [11] is P388. The experiment in a line: In vivo antitumor activity was measured on systemic P388 murine leukemia cells. Optimal dose 1.5 mg/kg/day. Format: functional, Mus musculus. A digest of the protocol:
as §1

Assay [12] concerns P388. The experiment in a line: In vivo antitumor activity was measured on systemic P388 murine leukemia cells. Optimal dose 7.5 mg/kg/day. The class given is functional, Mus musculus. A digest of the protocol: as §1
Assay [13] deals with MX1. The experiment in a line: In vivo antitumor activity was measured on MX-1 human mammary carcinoma cells. TWI%=tumor weight inhibition. Optimal dose 10 mg/kg/day. The class given is functional.
Assay [14] relates to MX1. The assay can be described thus: In vivo antitumor activity was measured on MX-1 human mammary carcinoma cells. TWI%=tumor weight inhibition. Optimal dose 11 mg/kg/day. The class given is functional.
For assay [15], the system named is P388. The experiment in a line: In vivo antitumor activity was measured on systemic P388 murine leukemia cells. Optimal dose 9 mg/kg/day. Format: functional, Mus musculus. A digest of the protocol:
as §1

For assay [16], the system named is MX1. The assay can be described thus: In vivo antitumor activity was measured on MX-1 human mammary carcinoma cells. TWI%=tumor weight inhibition. Optimal dose 4.5 mg/kg/day. Format: functional.
Assay [17] relates to P388. The experiment in a line: In vivo antitumor activity was measured on systemic P388 murine leukemia cells. Optimal dose 2 mg/kg/day. The class given is functional, Mus musculus. A digest of the protocol:
as §1

Assay [18] deals with MX1. The experiment in a line: Antitumor activity was measured on MX-1 human mammary carcinoma cells. TWI%=tumor weight inhibition. Optimal dose at 13.5 mg/kg/day. Format: functional.
Assay [19] deals with P388. The experiment in a line: In vivo antitumor activity was measured on systemic P388 murine leukemia cells. Optimal dose at 13.5 mg/kg/day. The class given is functional, Mus musculus. The gist of the method:
as §1

Assay [20] deals with MX1. The assay can be described thus: Antitumor activity was measured on MX-1 human mammary carcinoma cells. TWI%=tumor weight inhibition. Optimal dose at 7.5 mg/kg/day. The class given is functional.
The test system of assay [21] is P388. The experiment in a line: In vivo antitumor activity was measured on systemic P388 murine leukemia cells. Optimal dose at 7.5 mg/kg/day. The class given is functional, Mus musculus. A digest of the protocol:
as §1

`O=C1c2ccncc2-c2nn(CCNCCO)c3ccc(NCCN(CCO)CCO)c1c23` came in with a TWI in assay [1] of 45%. The IC50 in assay [2] and in assay [3] was above 100 µg/mL each time. Further, the T/C in assay [4] amounted to 111%.

Consider `O=C1c2ccncc2-c2nn(CCNCCO)c3ccc(NCCO)c1c23`, for which, in assay [5], the RI is on record as above 1.9. The TWI in [6] is 49%. Besides, the IC50 in assay [2] was above 100 µg/mL; in assay [3], 53.1 µg/mL (≈ 145 µM). In assay [7], this molecule had a T/C of 113%.

For `CN(C)CCn1nc2c3c(c(NCCN4CCCCC4)ccc31)C(=O)c1ccncc1-2`, the RI in assay [5] is reported as 1.1. For the same molecule, the IC50 stood at 0.39 µg/mL (≈ 0.932 µM) in assay [2] and 0.35 µg/mL (≈ 0.836 µM) in assay [3]. Moreover, the T/C in [8] is reported as 113%. The molecule also displayed a TWI in assay [9] of 6%.

With `CNCCn1nc2c3c(c(NCCNCCO)ccc31)C(=O)c1ccncc1-2`, the RI in [5] was 109. In addition, the values for the IC50 in [2] and in assay [3] were 31.6 µg/mL (≈ 83.1 µM) and 0.29 µg/mL (≈ 0.762 µM), respectively. Moreover, the T/C in assay [10] was determined as 181%.

In the case of `CNCCNc1ccc2c3c(nn2CCNC)-c2cnccc2C(=O)c13`, the RI in [5] came out at 78. The values for the IC50 in assay [2] and in [3] were 3.14 µg/mL (≈ 8.96 µM) and 0.04 µg/mL (≈ 0.114 µM), respectively. The same molecule showed a T/C in [11] of 167%.

`CN(C)CCCn1nc2c3c(c(NCCNCCO)ccc31)C(=O)c1ccncc1-2`: the RI in [5] came to 300. Also, the IC50 is 90 µg/mL (≈ 220 µM) in assay [2] and 0.3 µg/mL (≈ 0.734 µM) in [3]. The molecule also registered a T/C in [12] of 166%. The same molecule gave a TWI in [13] of 98%.

Consider `CN(C)CCNc1ccc2c3c(nn2CCN)-c2cnccc2C(=O)c13`, for which, in [5], the RI is recorded as 53. Moreover, the TWI in [14] was found to be 80%. The IC50 in [2] is 15.9 µg/mL (≈ 45.4 µM); in assay [3], 0.3 µg/mL (≈ 0.856 µM). Further, the T/C in assay [15] is 231%.

For `CN(C)CCn1nc2c3c(c(NCCN)ccc31)C(=O)c1ccncc1-2`, the RI in assay [5] came out at 27. For the same molecule, the IC50 in assay [2] was 4.3 µg/mL (≈ 12.3 µM); in assay [3], 0.16 µg/mL (≈ 0.457 µM). The same molecule came in with a TWI in assay [16] of 87%. In addition, the T/C in assay [17] is 213%.

For `Cl.Cl.O=C1c2c(O)cccc2-c2nn(CCNCCO)c3ccc(NCCNCCO)c1c23`, in assay [5], the RI was 840. Further, the IC50 in assay [2] was 44.5 µg/mL; in assay [3], 0.053 µg/mL. Further, the TWI in assay [18] is on record as 95%. Moreover, the T/C in assay [19] was determined as 147%.

With `COc1cccc2c1C(=O)c1c(O)c3c(c(O)c1C2=O)C[C@@](O)(C(=O)CO)C[C@@H]3O[C@H]1C[C@H](N)[C@H](O)[C@H](C)O1` [DOXORUBICIN], the RI in assay [5] is recorded as 91.3. The TWI in assay [20] turned out to be 64%. For the same molecule, the IC50 in assay [2] is 53 µg/mL (≈ 97.5 µM); in [3], 0.58 µg/mL (≈ 1.07 µM). In addition, in assay [21], the T/C is on record as 200%.
